Only some compounds are listed: those with a hit (about 2.3% of all), similar ones and a draw of the others.
TRPC4 block – TRPC4 (mouse) channel inhibition; B-score at 10 µM; 300,000 compounds, 0.39% hits; AID 2247; Q9QUQ5; HEK293 TRPC4beta/mu-opioid, DAMGO-evoked Fluo4 calcium flux; active compounds read low;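 active = B-score over 3 SD under the library average, no early fluorescence shift, positive overall ratio signal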
Target sequence (Q9QUQ5 whole entry, looked up): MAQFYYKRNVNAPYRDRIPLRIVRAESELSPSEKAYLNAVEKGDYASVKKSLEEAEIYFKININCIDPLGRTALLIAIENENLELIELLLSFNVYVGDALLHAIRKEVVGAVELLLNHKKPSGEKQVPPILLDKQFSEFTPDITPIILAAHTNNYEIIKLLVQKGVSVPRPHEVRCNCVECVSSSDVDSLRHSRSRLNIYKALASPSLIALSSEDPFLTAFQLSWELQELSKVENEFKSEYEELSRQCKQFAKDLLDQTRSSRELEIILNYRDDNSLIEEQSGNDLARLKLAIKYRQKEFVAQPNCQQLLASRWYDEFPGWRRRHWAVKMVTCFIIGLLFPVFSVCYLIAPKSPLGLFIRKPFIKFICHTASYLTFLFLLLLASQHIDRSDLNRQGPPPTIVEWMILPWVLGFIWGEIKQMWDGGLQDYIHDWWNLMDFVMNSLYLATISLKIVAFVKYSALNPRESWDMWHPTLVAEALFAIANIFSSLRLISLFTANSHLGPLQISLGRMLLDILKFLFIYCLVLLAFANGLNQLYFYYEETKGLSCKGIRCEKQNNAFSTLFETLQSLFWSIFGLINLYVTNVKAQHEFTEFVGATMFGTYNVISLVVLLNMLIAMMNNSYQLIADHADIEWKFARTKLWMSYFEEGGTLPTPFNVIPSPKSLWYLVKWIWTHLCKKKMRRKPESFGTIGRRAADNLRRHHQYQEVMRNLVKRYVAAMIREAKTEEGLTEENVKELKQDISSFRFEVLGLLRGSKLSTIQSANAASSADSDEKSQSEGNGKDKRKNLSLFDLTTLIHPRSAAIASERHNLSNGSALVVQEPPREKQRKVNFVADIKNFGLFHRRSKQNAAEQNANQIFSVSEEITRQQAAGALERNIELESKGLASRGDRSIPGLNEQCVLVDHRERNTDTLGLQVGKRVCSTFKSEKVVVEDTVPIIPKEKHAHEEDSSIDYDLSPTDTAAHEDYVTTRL
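Material: HEK293 cells with stable TRPC4beta plus mu-opioid receptor expression; probe or stimulus: DAMGO in two steps, submaximal then maximal; technique: Fluo4 calcium fluorescence by kinetic imaging, 5 s 1 Hz baseline; measure: integrated fluorescence ratio relative to baseline, converted to per-well B score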
TRPC4 act – TRPC4 (mouse) channel activation; Q9QUQ5; HEK293 TRPC4beta/mu-opioid, Fluo4 calcium fluorescence; active compounds read high; B-score at 10 µM; 310,000 compounds, 0.49% hits; AID 2237;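 active = B-score above 5 SD of library B-scores, and initial fluorescence ratio not above library mean plus 5 SD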;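 also: positive B-score marks a calcium rise read as TRPC4 activation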
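Technique: kinetic Fluo4 calcium fluorescence; Test system: TRPC4beta and mu-opioid receptor HEK293 stable cells; Measure: B-scored integrated calcium fluorescence ratio; Benchmarks: low control buffer alone, high control maximal DAMGO; Schedule: 45 min room-temperature Fluo4 loading, 110 s read.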
TRPC4 potent – TRPC4 (mouse) allosteric potentiation; 310,000 compounds, 0.42% hits; B-score at 10 µM; AID 2227; Q9QUQ5; HEK293 TRPC4beta/mu-opioid, DAMGO EC20, Fluo-4 Ca2+ flux; active compounds read high;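 active = B-score of calcium response area above 5 SD of library B-scores, with initial fluorescence ratio within 5 SD of library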;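 also: B-score of integrated fluorescence ratio over time as area under calcium response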
TRPC6 act – mouse TRPC6 channel activation; AID 2550; Q61143; HEK293-TRPC6 membrane potential dye fluorescence; active compounds read high; 310,000 compounds, 0.13% hits; B-score at 10 µM;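 active = B-score of the integrated fluorescence ratio above library mean plus 3 SD, and starting fluorescence ratio within library mean plus 5 SD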;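 also: higher score means more depolarization so channel activation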
CR mimetic SO – lowers age-related superoxide in aged yeast cells; superoxide response (% of plate mean), % at 10 µM; S. cerevisiae aged cells, superoxide DHE fluorescence; active compounds read low; 330,000 compounds, 0.18% hits;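 active = superoxide response under a set limit, about three screen SD below normal, cut at about 65% in these data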;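 also: yeast aged for seven days with compound at 30 °C before DHE staining; 100% = average MFI of all compound-treated wells on the plate with controls excluded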
TRPC6 inhibitor – blocks the mouse TRPC6 cation channel; 310,000 compounds, 1.1% hits; B-score at 10 µM; Q61143; HEK293-TRPC6, membrane potential dye, ACh-evoked depolarization; active compounds read low; AID 2553;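 active = B-score under library mean minus 3 SD, initial fluorescence not abnormally high, positive integrated signal ratio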;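 also: B-score derived from integrated fluorescence ratio over the kinetic read; more negative B-score means stronger inhibition of depolarization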
TRPC4 spec 2 – second check of whether TRPC6 inhibitors also affect mouse TRPC4; shares compounds with TRPC6 inhibitor; HEK293 TRPC4/MOR, membrane potential dye fluorescence; channel activated by saturating DAMGO dose; inhibition, % at 10 µM; 920 compounds, 42% hits; AID 2776;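 active = compounds whose fluorescence signal differed from control wells by over 3 SD, either direction, in both duplicate plates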
TRPC4 spec – mouse TRPC4 off-target activity of TRPC6 inhibitors; shares compounds with TRPC6 inhibitor; HEK293 TRPC4/mu-opioid, membrane potential fluorescence; activity change, negative = inhibition, % at 10 µM; 920 compounds, 61% hits;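 active = rise or fall in signal beyond 3 SD of buffer-only wells in both replicate plates, either sign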;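 also: integrated kinetic ratio of fluorescence range over baseline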
HEK293 MPD ctr 2-1 – second counter-screen for TRPC6 inhibitors: parental HEK293 cells; parental HEK293 membrane potential dye fluorescence; maximal acetylcholine challenge after compound addition; signal change vs control, % at 10 µM; shares compounds with TRPC6 inhibitor; 920 compounds, 31% hits;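 active = membrane potential signal moving either way by over 3 SD of the maximum-effect control, in both duplicate plates, meaning non-specific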
HEK293 MPD ctr-1 – parental HEK293 nonspecific activity of TRPC6 inhibitors; parental HEK293 membrane potential dye fluorescence; membrane potential signal change, % at 10 µM; 920 compounds, 60% hits; AID 2780; shares compounds with TRPC6 inhibitor;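 active = membrane potential signal shifting up or down by more than 3 SD of buffer-only wells, on both duplicate plates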
HEK293 MPD ctr-2 – counter-screen for TRPC6 modulators: effect in parental HEK293 cells; shares compounds with TRPC6 inhibitor; membrane potential dye fluorescence; membrane potential signal change, % at 10 µM; 2,400 compounds, 51% hits;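 active = membrane potential signal moves up or down beyond 5 SD from buffer-only wells, on both duplicate plates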
HEK293 MPD ctr 2-2 – second counter-screen for TRPC6 modulators: effect in parental HEK293 cells | 2,400 compounds, 14% hits | inhibition, % at 10 µM | shares compounds with TRPC6 inhibitor | membrane potential dye fluorescence; after compound, maximal acetylcholine stimulation;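 active = membrane potential signal drops by more than 5 SD from the mean control signal, in both duplicate plates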;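 also: plate controls were acetylcholine ECmax control wells for no effect and buffer only wells for full effect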
TRPC4/MOR mod – selectivity of TRPC6 modulators against mouse TRPC4; shares compounds with TRPC6 inhibitor; HEK293 TRPC4/mu-opioid, membrane potential fluorescence; percent change from control (negative = decrease, positive = increase), % at 10 µM; 2,400 compounds, 69% hits; AID 488927;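 active = membrane potential signal moved up or down beyond 5 SD of buffer control wells, in both duplicate plates, actives on both sides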;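 also: plate controls were assay buffer wells for no effect and DAMGO maximal-effect wells for full effect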
TRPC4/MOR inh 2 – second check of whether TRPC6 modulators also affect mouse TRPC4; shares compounds with TRPC6 inhibitor; HEK293 TRPC4/mu-opioid, membrane potential dye fluorescence; stimulated with maximal-effect DAMGO; inhibition, % at 10 µM; 2,400 compounds, 55% hits; AID 488928;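 active = drop in membrane potential signal beyond 5 SD of the control wells in both duplicate plates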;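 also: TRPC4 counter screen for TRPC6 hits run under conditions tuned for TRPC6 not TRPC4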
TRPC6 inh conf – confirmation of mouse TRPC6 inhibitors | shares compounds with TRPC6 inhibitor | HEK293-TRPC6, membrane potential dye, ACh-evoked depolarization | inhibition, % at 10 µM | 3,300 compounds, 43% hits;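 active = fluorescence ratio falls more than 5 SD below the full-stimulation control mean, in both duplicate runs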;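 also: integrated fluorescence ratio of peak minus minimum over baseline after agonist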
TRPC6 act confirm – mouse TRPC6 activator confirmation; shares compounds with TRPC6 inhibitor; HEK293-TRPC6 membrane potential dye fluorescence, FDSS; activation, % at 10 µM; 2,800 compounds, 11% hits;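 active = ratio signal rise beyond 5 SD above unstimulated control wells' mean, seen in both duplicate runs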;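 also: plate controls were buffer EC0 wells for no effect and acetylcholine ECmax response for full effect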
* = called active by the depositor; i = inactive; x = no result shown.

SMILES | TRPC4 block | TRPC4 act | TRPC4 potent | TRPC6 act | CR mimetic SO | TRPC6 inhibitor | HEK293 MPD ctr-2 | HEK293 MPD ctr 2-2 | TRPC4/MOR mod | TRPC4/MOR inh 2 | TRPC6 inh conf | TRPC6 act confirm | others
CCOC(=O)C1CCCN(C2=C(NS(=O)(=O)c3ccc(Br)cc3)C(=O)c3ccccc3C2=O)C1 (stereo not given) | i | i | i | i | 171.5 | i | x | x | x | x | x | x
NS(=O)(=O)c1ccc(CCNCc2cc(Cl)ccc2OCc2ccccc2)cc1 | i | i | i | i | 94.2 | i | x | x | x | x | x | x
CN(C)c1ccc2nc3ccc(=[N+](C)C)cc-3sc2c1 | i | i | i | i | 83.5 | -13.5* | -223.5%* | 132.0%* | -36.0%* | 66.0%* | 79.5%* | i
CCOC(=O)c1cccc(NC(=O)CC2Oc3ccccc3NC2=O)c1 (stereo not given) | i | i | i | i | 109.3 | -6.03* | i | i | i | i | i | i
CCNC(=O)c1cc2c(=O)n3cccc(C)c3nc2n(CCc2ccccc2)c1=N | i | i | i | i | 105.8 | -7.38* | -141.0%* | 73.5%* | -27.5%* | 47.5%* | 63.0%* | i
CCCN(CCC)CCCNC(=S)Nc1ccc2nc(N3CCCC3)cc(C)c2c1 | i | i | i | i | 124.3 | -8.01* | x | x | x | x | i | i | TRPC4 spec 2=i;TRPC4 spec=-14.8%*;HEK293 MPD ctr 2-1=19.0%*;HEK293 MPD ctr-1=-166.5%*
Cc1cccc(C)c1NC(=O)CN1CCN(CC(=O)c2cc(C)n(C3CC3)c2C)CC1 | x | x | x | x | 103.5 | x | x | x | x | x | x | x
O=C(COc1ccc(S(=O)(=O)N2CCCC2)cc1[N+](=O)[O-])N1CCCC1 | x | x | x | x | 89.5 | x | x | x | x | x | x | x
COc1nc(Cl)cn(-c2ccc(Cl)cc2)c1=O | i | i | i | i | 103.2 | i | x | x | x | x | x | x
Cc1nn(-c2ccccc2)cc1/C=N/O | i | i | i | i | 97.2 | i | x | x | x | x | x | x
Cc1c(C)n(C)c2ccc(C(=O)NCCCN3CCN(c4ccccc4F)CC3)cc12 | i | i | i | i | 132.2 | -7.26* | i | i | i | 67.0%* | 42.5%* | i
COc1cc2nc(Nc3cccc(F)c3)nc(N)c2cc1OC | i | i | i | i | 91.5 | -6.47* | i | i | i | 47.0%* | 52.0%* | i
COc1ccc(CCNC(=O)c2cc3c(=O)n4ccccc4nc3n(CC3CCCO3)c2=N)cc1OC (stereo not given) | i | i | i | i | 67.2 | -5.05* | 106.0%* | i | 12.5%* | i | 45.5%* | x
CC(=C1C(=O)c2ccccc2C1=O)N1CCN(CCN=CC2=C(O)CC(C)(C)CC2=O)CC1 | i | i | i | i | 101.2 | i | x | x | x | x | x | x
CCCCCCc1ccc(N2C[C@H](CCCCC)[C@@H](CC(=O)NCc3ccc(OC)cc3)C2=O)cc1 | i | i | i | 17.1* | 93.6 | i | 471.5%* | i | 84.5%* | i | i | 95.0%*
Cc1ccc(N=Nc2c(=O)[nH]n3c(C)cc(C)nc23)cc1 | i | i | 14* | i | 92.4 | -6.13* | -133.5%* | i | -14.0%* | i | 41.0%* | i
Cn1c(N)c(C(=O)COC(=O)C2(c3ccccc3F)CCCC2)c(=O)n(C)c1=O | x | i | i | i | 100.0 | i | x | x | x | x | x | x
COc1ccc(OCC(O)Cn2c(=N)n(Cc3ccccc3)c3ccccc32)cc1 (stereo not given) | i | i | i | i | 80.2 | i | x | x | x | x | x | x
CSc1nc(SCC(N)=O)c2c3c(sc2n1)CN(C)CC3 | i | i | i | i | 97.5 | -10.8* | -210.5%* | 68.0%* | -38.5%* | 47.0%* | i | i
CCN1CCN(C2=C(NS(=O)(=O)c3ccc(NC(C)=O)cc3)C(=O)c3ccccc3C2=O)CC1 | i | i | i | i | 164.4 | i | x | x | x | x | x | x
Cc1cccc(-n2cnc(C(=O)NC3CCCCCC3)c2)n1 | i | i | i | i | 92.7 | -6.03* | i | i | 9.0%* | i | i | i
COc1ccc(Oc2c(C(F)(F)F)oc3cc(OCC(=O)O)ccc3c2=O)cc1 | i | i | i | i | 99.2 | -5.17* | i | i | i | i | i | i
CC1CCN(C2=C(NS(=O)(=O)c3ccc(Br)cc3)C(=O)c3ccccc3C2=O)CC1 | i | i | i | i | 231.5 | i | x | x | x | x | x | x
N#Cc1c(-n2cccc2/C=N/O)sc2c1CCCC2 | i | i | i | i | 116.2 | -6.61* | x | x | x | x | 60.0%* | x | TRPC4 spec 2=i;TRPC4 spec=20.3%*;HEK293 MPD ctr 2-1=-30.0%*;HEK293 MPD ctr-1=17.6%*
N=c1c(C(=O)NCC2CCCO2)cc2c(=O)n3ccccc3nc2n1C1CCCC1 (stereo not given) | i | i | i | i | 106.4 | -5.92* | i | i | i | i | i | i
